Several values for one entry are separate records, joined by “and”; a condition that tells them apart may be missing. Equal entries are not always repeated. Entries after “also recorded” stand apart in the source; their conditions may differ. Where two headings read alike, the source gives them in different places.
Legend:
[1] = baboon
baboons [2] = assay: Fine-motor task; format: in vivo, Papio anubis; conditions: for Duration to complete the fine-motor task compared to vehicle: across 30, 60 and 120 min
in vivo = conditions: plasma, po
baboons [3] = assay: Paper and pencil behavioral checklists; format: in vivo, Papio anubis; conditions: for Return to baseline for all observed behavioral effects, time postadministration: baboon (Papio anubis), in vivo, oral
[4] = cited from earlier work; for Mean maximum concentration of GHB in plasma: human, 50 mg/kg GHB
baboons [5] = assay: Food-maintained operant behavior procedure; format: in vivo, Papio anubis; conditions: for Time food-maintained behavior was suppressed after administration: high doses
Outline: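 Test compound or vehicle was diluted in water to 150 ml total and infused intragastrically. Sessions started at 9:00 am right after dosing. Food pellets were available 20 h/day on a fixed-ratio schedule via a Lindsley operandum. Pellets earned were counted in ten 2-h bins up to 20 h. Analysis was repeated-measures two-way ANOVA (dose × time), p<0.05.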

rhesus monkeys = conditions: food-maintained operant procedure; ref McMahon et al. 2003; cited from earlier work
[6] = humans, 25 mg/kg 1,4-BD; ref Thai et al. 2006; cited from earlier work
baboons [7] = assay: 30-min continuous behavioral observation session; format: in vivo, Papio anubis
humans = conditions: ref Carter et al. 2006; cited from earlier work
baboons [8] = conditions: 4 h after administration; reanalyzed data; ref Goodwin et al. 2005; cited from earlier work
[9] = Pharmacokinetics: GHB in plasma after intragastric GHB, GBL or 1,4-BD; conditions: for Mean maximum concentration of GHB in plasma: baboon, ±SD
baboons [10] = conditions: ref Goodwin et al. 2005, cited from earlier work
[11] = humans, 25 mg/kg 1,4-BD, ref Thai et al. 2006
[12] = 180 mg/kg, 2 h after administration, p<0.001
[13] = 180 mg/kg, 4 h after administration
[14] = 180 mg/kg, 60 to 90 min after drug
[15] = 240 mg/kg, 60 to 90 min after drug
[16] = 100 mg/kg, 60 to 90 min after drug

## OCCCCO [1,4-BD, 1,4-butanediol]
[1]; 32 mg/kg 1,4-BD
  Maximum concentrations of 1,4-BD (range): 0.48 to 0.69 µg/mL
[1]; 100 mg/kg 1,4-BD
  T1/2 for GHB in plasma relative to T1/2 of 1,4-BD (fold longer): five
[1]; 180 mg/kg 1,4-BD
  T1/2 for GHB in plasma relative to T1/2 of 1,4-BD (fold longer): sevenfold
Baboons [2]; 180 mg/kg, 60 min postadministration, p<0.001
  Duration to complete the fine-motor task: significantly increased
Baboons [2]; 180 mg/kg, 120 min postadministration, p<0.001
  Duration to complete the fine-motor task: significantly increased
Baboons [2]; 240 mg/kg
  Completion of the fine-motor task: all subjects failed to complete the task within the maximum time of 120 s
Baboons [2]; 240 mg/kg, 120 min postadministration, p<0.001
  Duration to complete the fine-motor task: significantly increased
Baboons [2]; any dose, 30-min postadministration
  Duration to complete the fine-motor task: did not alter
In vivo; monkey, 32 mg/kg
  AUC: 33.4 µM·h
  Cmax: 5.3 to 7.7 µM
  half-life: 4.13 h
In vivo; monkey, 100 mg/kg
  AUC: 612 µM·h
  Cmax: 47.8 to 590 µM
  half-life: 0.589 h
In vivo; monkey, 180 mg/kg
  AUC: 942 µM·h
  Cmax: 289 to 1100 µM
  half-life: 0.711 h
In vivo
  Tmax: 0.5 h
In vivo; 100 mg/kg
  half-life: < 1 h
In vivo; 180 mg/kg
  half-life: < 1 h
Baboons [3]; 180 mg/kg IG
  Duration of effects in ≥50% of subjects, ataxia: 4.0 h
  Duration of effects in ≥50% of subjects, lip droop: 2.5 h
  Duration of effects in ≥50% of subjects, tremor/jerk: 5.0 h
  Duration of effects in ≥50% of subjects, vomit: 2.5 h
  Number of subjects at maximal effect, ataxia: 4/4
  Number of subjects at maximal effect, lip droop: 2/4
  Number of subjects at maximal effect, tremor/jerk: 4/4
  Number of subjects at maximal effect, vomit: 3/4
  Recovery of baseline (100% of subjects), ataxia: 7.0 h
  Recovery of baseline (100% of subjects), lip droop: 4.0 h
  Recovery of baseline (100% of subjects), tremor/jerk: 7.5 h
  Recovery of baseline (100% of subjects), vomit: 7.5 h
  Time to maximal effects, ataxia: 2.0 h
  Time to maximal effects, lip droop: 2 h and 2.0 h
  Time to maximal effects, tremor/jerk: 1.0 h
  Time to maximal effects, vomit: 2.5 h
Baboons [3]; 240 mg/kg IG
  Duration of effects in ≥50% of subjects, ataxia: 4.0 h
  Duration of effects in ≥50% of subjects, lip droop: 3.5 h
  Duration of effects in ≥50% of subjects, tremor/jerk: 6.0 h
  Duration of effects in ≥50% of subjects, vomit: 1.0 h
  Number of subjects at maximal effect, ataxia: 4/4
  Number of subjects at maximal effect, lip droop: 3/4
  Number of subjects at maximal effect, tremor/jerk: 4/4
  Number of subjects at maximal effect, vomit: 3/4
  Recovery of baseline (100% of subjects), ataxia: 6.0 h
  Recovery of baseline (100% of subjects), lip droop: 5.0 h
  Recovery of baseline (100% of subjects), tremor/jerk: 8.0 h
  Recovery of baseline (100% of subjects), vomit: 7.5 h
  Time to maximal effects, ataxia: 2.0 h
  Time to maximal effects, lip droop: 1−2 h and 1 h and 1.0 h
  Time to maximal effects, tremor/jerk: 2.0 h
  Time to maximal effects, vomit: 1.0 h
Baboons [3]; 180 and 240 mg/kg
  Time at which lip droop continued in half of the subjects: 2.5−3.5 h
  Time postadministration by which lip droop was no longer observed: ≤ 5 h
Baboons [3]
  Return to baseline for all observed behavioral effects, time postadministration: 7−8 h
[4]; [11]
  Maximum concentration of GHB, range: 22.2−85.7 μg/ml
  Mean maximum concentration of GHB: 45.6 µg/mL
Baboons [5]; 56 mg/kg, 4 h after administration, p<0.05
  Food-maintained behavior compared to vehicle: increases
Baboons [5]; [12]
  Food-maintained behavior compared to vehicle: decreased
Baboons [5]; [13]
  Food-maintained behavior compared to vehicle: decreased
Baboons [5]; 240 mg/kg, 2 h postadministration, p<0.001
  Food-maintained behavior compared to vehicle: decreased
Baboons [5]; 240 mg/kg, 4 h postadministration, p<0.05
  Food-maintained behavior compared to vehicle: decreased
Baboons [5]
  Time food-maintained behavior was suppressed after administration: 4 h
Rhesus monkeys
  Time after administration at which response rate was decreased: 150 min
[6]
  Maximum concentration of 1,4-BD, range: 0.33−14.4 μg/ml
  Mean maximum concentration of 1,4-BD: 3.84 µg/mL
Baboons [7]; 56 mg/kg, 60 to 90 min after drug
  Frequency of scratch/groom compared to vehicle: increased
Baboons [7]; [14]
  Frequency of ataxia compared to vehicle: significantly increased
  Frequency of scratch/groom compared to vehicle: increased
  Frequency of tremor/jerks compared to vehicle: significantly increased
  Frequency of vomit/retch compared to vehicle: significantly increased
Baboons [7]; [15]
  Duration of lip droop compared to vehicle: significantly increased
  Frequency of ataxia compared to vehicle: significantly increased
  Frequency of tremor/jerks compared to vehicle: significantly increased
  Frequency of vomit/retch compared to vehicle: significantly increased
  Time lying down compared to vehicle: significantly increased

## O=C(O)CCCO [GHB, Gamma-hydroxybutyrate]
humans
  Time of maximal drug effects postadministration: 1−2 h
[4]; human subjects, total doses of 3−4.5 g GHB (i.e., 42.8 mg/kg), ref Scharf et al. 1998
  Maximum concentration of GHB, range: 30 to 103 µg/mL
[4]; ref Abanades et al. 2007
  Mean maximum concentration of GHB in plasma: 83.1 (+10.7 SD) μg/ml
[4]; ref Palatini et al. 1993
  Mean maximum concentration of GHB in plasma: 20 µg/mL
Baboons [8]
  Food-maintained behavior compared to vehicle: not significantly altered
[9]; 32 mg/kg GHB
  Mean maximum concentration of GHB in plasma: 18.46 (±8.66 SD) μg/ml
[9]; 100 mg/kg GHB
  Mean maximum concentration of GHB in plasma: 72.2 (±15.73 SD) μg/ml
[9]; monkey, plasma, po, 320 mg/kg
  AUC: 4580 µM·h
  Cmax: 598 to 1940 µM
  half-life: 12.2 h
[9]; plasma, po, 320 mg/kg
  Tmax: 6 h
Baboons [10]; 180−420 mg/kg, 120 min postadministration
  Duration to complete the fine-motor task: increased
Baboons [10]; any dose tested, 60 min postadministration
  Duration to complete the fine-motor task: did not alter

## O=C1CCCO1 [GBL, Gamma-butyrolactone]
Baboons [2]; 100 mg/kg, p<0.001
  Duration to complete the fine-motor task compared to vehicle: increased
Baboons [2]; 180 mg/kg, p<0.001
  Duration to complete the fine-motor task compared to vehicle: increased
Baboons [3]; 100 mg/kg
  Time to maximal effect, ataxia: 30 min
  Time to maximal effect, tremor/jerks: 30 min
Baboons [3]; 100 mg/kg IG
  Duration of effects in ≥50% of subjects, ataxia: 1.0 h
  Duration of effects in ≥50% of subjects, lip droop: 2.0 h
  Duration of effects in ≥50% of subjects, vomit: 1.0 h
  Number of subjects at maximal effect, ataxia: 3/4
  Number of subjects at maximal effect, lip droop: 3/4
  Number of subjects at maximal effect, tremor/jerk: 1/4
  Number of subjects at maximal effect, vomit: 2/4
  Recovery of baseline (100% of subjects), ataxia: 2.5 h
  Recovery of baseline (100% of subjects), lip droop: 3.5 h
  Recovery of baseline (100% of subjects), vomit: 2.0 h
  Time to maximal effects, ataxia: 0.5 h
  Time to maximal effects, lip droop: 1.0 h
  Time to maximal effects, tremor/jerk: 0.5 h
  Time to maximal effects, vomit: 1 h and 1.0 h
Baboons [3]; 180 mg/kg
  Time to maximal effect, ataxia: 30 min
  Time to maximal effect, tremor/jerks: 30 min
Baboons [3]; 180 mg/kg IG
  Duration of effects in ≥50% of subjects, ataxia: 4 h and 4.0 h
  Duration of effects in ≥50% of subjects, lip droop: 2.5 h
  Duration of effects in ≥50% of subjects, tremor/jerk: 5 h and 5.0 h
  Duration of effects in ≥50% of subjects, vomit: 1.0 h
  Number of subjects at maximal effect, ataxia: 4/4
  Number of subjects at maximal effect, lip droop: 4/4
  Number of subjects at maximal effect, tremor/jerk: 4/4
  Number of subjects at maximal effect, vomit: 4/4
  Recovery of baseline (100% of subjects), ataxia: 6.0 h
  Recovery of baseline (100% of subjects), lip droop: 6.0 h
  Recovery of baseline (100% of subjects), tremor/jerk: 6.0 h
  Recovery of baseline (100% of subjects), vomit: 2.0 h
  Time to maximal effects, ataxia: 0.5 h
  Time to maximal effects, lip droop: 0.5 h
  Time to maximal effects, tremor/jerk: 0.5 h
  Time to maximal effects, vomit: 1 h and 1.0 h
Baboons [3]
  Return to baseline for all observed behavioral effects, time postadministration: ≤ 6 h
Baboons [5]; 100 mg/kg, 2 h after administration, p<0.001
  Food-maintained behavior compared to vehicle: decreased
Baboons [5]; [12]
  Food-maintained behavior compared to vehicle: decreased
Baboons [5]; [13]
  Food-maintained behavior compared to vehicle: decreased
Baboons [5]; 240 mg/kg, one subject (HA), data not shown
  Food-maintained behavior: suppressed over the entire 20 h
Baboons [5]; all doses tested
  Increase of food-maintained behavior: none of the doses increased
Baboons [5]
  Time food-maintained behavior was suppressed after administration: 4 h
Rhesus monkeys
  Time after administration at which response rate was decreased: 90 min
Baboons [7]; [16]
  Duration of lip droop compared to vehicle: significantly increased
  Frequency of ataxia compared to vehicle: significantly increased
  Frequency of scratch/groom compared to vehicle: significantly increased
  Frequency of tremor/jerks compared to vehicle: significantly increased
Baboons [7]; [14]
  Duration of lip droop compared to vehicle: significantly higher
  Duration of lying down compared to vehicle: increased
  Frequency of ataxia compared to vehicle: significantly higher
  Frequency of scratch/groom compared to vehicle: decreased
  Frequency of tremor/jerks compared to vehicle: significantly higher
  Frequency of vomit/retch compared to vehicle: increased
Baboons [7]; 240 mg/kg, once in one subject (HA), data not shown
  Observed effects of the high dose: resulted in convulsions; also recorded: vomit/retch, ataxia, tremor/jerks, sedation/anesthesia, and seizures; also recorded: both seizures and catalepsy

— article PMC2682635 (Psychopharmacology, 2009)
